From ChEMBL document CHEMBL1275334, “5-Piperazinyl-3-sulfonylindazoles as potent and selective 5-hydroxytryptamine-6 antagonists” (J Med Chem, 2010)
Active and inactive are the calls of the source. The rule behind the calls is not given here.

Columns and labels:
[1] = molecular target: T1, 5-hydroxytryptamine receptor 6 (Homo sapiens, UniProt P50406); assay: Displacement of [3H]LSD from human cloned 5HT6 receptor expressed in human HeLa cells; type: cell-based
Method in brief: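 Radioligand displacement of [3H]LSD from cloned human 5-HT6 receptor stably expressed in HeLa cells. All test substances were used as HCl salts. Ki was determined in triplicate.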

[2] = molecular target: T1, 5-hydroxytryptamine receptor 6; assay: Antagonist activity at human cloned 5HT6 receptor expressed in human HeLa cells by cyclase assay relative to control; type: functional, cell-based
[3] = molecular target: T1, 5-hydroxytryptamine receptor 6; assay: Antagonist activity at human cloned 5HT6 receptor expressed in human HeLa cells by cyclase assay; type: functional, cell-based
[4] = molecular target: 5-hydroxytryptamine receptor 1B (Homo sapiens, UniProt P28222); assay: Displacement of [3H]LSD from human cloned 5HT1B receptor expressed in human HeLa cells; type: cell-based
5-hydroxytryptamine receptor 1B, sequence (P28222 whole entry): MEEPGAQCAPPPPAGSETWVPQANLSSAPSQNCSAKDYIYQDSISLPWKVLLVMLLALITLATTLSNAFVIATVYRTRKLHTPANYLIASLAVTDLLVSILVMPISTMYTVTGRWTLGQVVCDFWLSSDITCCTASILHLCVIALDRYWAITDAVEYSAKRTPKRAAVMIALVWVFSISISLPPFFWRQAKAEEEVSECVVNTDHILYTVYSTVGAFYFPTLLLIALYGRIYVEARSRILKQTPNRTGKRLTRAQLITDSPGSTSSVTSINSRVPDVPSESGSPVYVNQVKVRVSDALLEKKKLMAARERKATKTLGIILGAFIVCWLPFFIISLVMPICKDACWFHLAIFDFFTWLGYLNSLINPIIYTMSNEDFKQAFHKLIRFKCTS

D(2) dopamine receptor = D(2) dopamine receptor (Homo sapiens, UniProt P14416); assay: Displacement of [3H]LSD from human cloned dopamine D2 receptor expressed in human HeLa cells; type: cell-based
D(2) dopamine receptor, sequence (P14416 whole entry): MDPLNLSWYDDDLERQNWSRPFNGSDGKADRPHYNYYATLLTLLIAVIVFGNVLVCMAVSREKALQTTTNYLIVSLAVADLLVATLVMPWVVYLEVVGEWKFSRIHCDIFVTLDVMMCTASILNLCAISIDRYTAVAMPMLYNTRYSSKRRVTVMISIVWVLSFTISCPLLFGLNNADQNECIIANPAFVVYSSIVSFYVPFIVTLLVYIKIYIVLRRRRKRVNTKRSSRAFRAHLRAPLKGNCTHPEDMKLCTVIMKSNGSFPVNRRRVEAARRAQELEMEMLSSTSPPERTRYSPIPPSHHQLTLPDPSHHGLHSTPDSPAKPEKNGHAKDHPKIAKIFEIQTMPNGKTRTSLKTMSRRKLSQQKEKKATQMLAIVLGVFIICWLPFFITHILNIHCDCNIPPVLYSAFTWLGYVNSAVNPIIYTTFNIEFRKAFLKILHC

[5] = molecular target: 5-hydroxytryptamine receptor 1D (Homo sapiens, UniProt P28221); assay: Displacement of [3H]LSD from human cloned 5HT1D receptor expressed in human HeLa cells; type: cell-based
5-hydroxytryptamine receptor 1D, sequence (P28221 whole entry): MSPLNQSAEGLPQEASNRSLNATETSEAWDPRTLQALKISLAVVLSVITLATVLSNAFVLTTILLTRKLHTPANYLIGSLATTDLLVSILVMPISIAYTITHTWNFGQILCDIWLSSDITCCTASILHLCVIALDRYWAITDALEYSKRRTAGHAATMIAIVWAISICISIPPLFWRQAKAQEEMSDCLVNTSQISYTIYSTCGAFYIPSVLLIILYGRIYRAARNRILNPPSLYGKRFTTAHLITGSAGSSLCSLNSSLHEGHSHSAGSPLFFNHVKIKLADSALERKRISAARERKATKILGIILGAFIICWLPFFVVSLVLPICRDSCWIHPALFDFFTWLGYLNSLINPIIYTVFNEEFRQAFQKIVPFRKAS

[6] = molecular target: T2, Alpha-2A adrenergic receptor (Homo sapiens, UniProt P08913); assay: Displacement of [3H]LSD from human cloned alpha2A adrenergic receptor expressed in human HeLa cells; type: cell-based
T2 sequence (P08913 whole entry): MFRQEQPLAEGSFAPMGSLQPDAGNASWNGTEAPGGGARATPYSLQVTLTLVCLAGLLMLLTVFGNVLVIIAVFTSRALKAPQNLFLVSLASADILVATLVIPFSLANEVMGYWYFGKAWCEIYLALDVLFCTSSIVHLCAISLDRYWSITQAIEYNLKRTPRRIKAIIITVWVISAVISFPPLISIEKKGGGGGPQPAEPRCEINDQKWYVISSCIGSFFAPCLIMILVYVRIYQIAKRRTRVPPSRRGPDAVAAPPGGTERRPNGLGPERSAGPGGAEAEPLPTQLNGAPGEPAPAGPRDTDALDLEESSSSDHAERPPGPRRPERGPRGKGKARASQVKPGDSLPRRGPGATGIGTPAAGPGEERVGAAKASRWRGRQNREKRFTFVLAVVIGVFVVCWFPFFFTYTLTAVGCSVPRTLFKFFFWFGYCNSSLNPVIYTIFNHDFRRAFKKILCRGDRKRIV

[7] = molecular target: T3, 5-hydroxytryptamine receptor 2C (Homo sapiens, UniProt P28335); assay: Displacement of [3H]LSD from human cloned 5HT2C receptor expressed in human HeLa cells; type: cell-based
T3 sequence (P28335 whole entry): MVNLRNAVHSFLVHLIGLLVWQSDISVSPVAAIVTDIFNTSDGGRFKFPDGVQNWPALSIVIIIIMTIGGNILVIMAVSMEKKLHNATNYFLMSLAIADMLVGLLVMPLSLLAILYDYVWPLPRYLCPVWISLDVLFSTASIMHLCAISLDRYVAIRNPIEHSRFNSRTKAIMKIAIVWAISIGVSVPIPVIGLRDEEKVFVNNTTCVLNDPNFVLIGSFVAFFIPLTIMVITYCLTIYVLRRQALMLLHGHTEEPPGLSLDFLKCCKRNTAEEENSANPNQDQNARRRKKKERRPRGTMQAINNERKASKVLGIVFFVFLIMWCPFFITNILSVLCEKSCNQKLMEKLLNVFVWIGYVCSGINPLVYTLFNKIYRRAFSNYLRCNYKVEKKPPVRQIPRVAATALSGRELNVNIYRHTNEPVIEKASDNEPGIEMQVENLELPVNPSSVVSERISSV

[8] = molecular target: 5-hydroxytryptamine receptor 7 (Homo sapiens, UniProt P34969); assay: Displacement of [3H]LSD from human cloned 5HT7 receptor expressed in human HeLa cells; type: cell-based
5-hydroxytryptamine receptor 7, sequence (P34969 whole entry): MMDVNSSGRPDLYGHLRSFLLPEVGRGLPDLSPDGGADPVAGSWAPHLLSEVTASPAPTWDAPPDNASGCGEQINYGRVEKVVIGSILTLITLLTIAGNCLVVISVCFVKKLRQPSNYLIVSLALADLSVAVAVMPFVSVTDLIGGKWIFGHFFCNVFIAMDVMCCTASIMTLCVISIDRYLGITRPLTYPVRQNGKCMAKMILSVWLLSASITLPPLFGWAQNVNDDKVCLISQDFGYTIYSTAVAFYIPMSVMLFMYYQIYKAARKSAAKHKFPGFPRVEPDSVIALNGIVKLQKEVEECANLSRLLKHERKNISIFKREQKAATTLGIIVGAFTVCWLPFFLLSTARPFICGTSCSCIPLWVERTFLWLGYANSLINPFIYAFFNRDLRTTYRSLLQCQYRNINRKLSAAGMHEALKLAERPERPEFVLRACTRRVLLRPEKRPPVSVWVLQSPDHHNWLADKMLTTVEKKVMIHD

[9] = molecular target: T4, 5-hydroxytryptamine receptor 2B (Homo sapiens, UniProt P41595); assay: Displacement of [3H]LSD from human cloned 5HT2B receptor expressed in human HeLa cells; type: cell-based
T4 sequence (P41595 whole entry): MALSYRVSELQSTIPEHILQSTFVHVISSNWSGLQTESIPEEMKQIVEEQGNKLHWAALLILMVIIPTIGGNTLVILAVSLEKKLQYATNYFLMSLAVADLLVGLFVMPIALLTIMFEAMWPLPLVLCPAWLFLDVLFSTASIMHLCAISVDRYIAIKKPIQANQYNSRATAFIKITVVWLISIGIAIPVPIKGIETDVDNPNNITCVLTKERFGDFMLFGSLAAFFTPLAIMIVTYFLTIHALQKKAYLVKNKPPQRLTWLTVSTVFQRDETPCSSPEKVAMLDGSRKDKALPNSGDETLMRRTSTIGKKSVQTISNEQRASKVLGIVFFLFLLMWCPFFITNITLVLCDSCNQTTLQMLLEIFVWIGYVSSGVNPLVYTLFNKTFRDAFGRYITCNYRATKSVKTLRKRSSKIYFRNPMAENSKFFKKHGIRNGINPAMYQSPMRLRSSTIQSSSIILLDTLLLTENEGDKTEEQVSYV

[10] = molecular target: T5, 5-hydroxytryptamine receptor 1A (Homo sapiens, UniProt P08908); assay: Displacement of [3H]LSD from human cloned 5HT1A receptor expressed in human HeLa cells; type: cell-based
T5 sequence (P08908 whole entry): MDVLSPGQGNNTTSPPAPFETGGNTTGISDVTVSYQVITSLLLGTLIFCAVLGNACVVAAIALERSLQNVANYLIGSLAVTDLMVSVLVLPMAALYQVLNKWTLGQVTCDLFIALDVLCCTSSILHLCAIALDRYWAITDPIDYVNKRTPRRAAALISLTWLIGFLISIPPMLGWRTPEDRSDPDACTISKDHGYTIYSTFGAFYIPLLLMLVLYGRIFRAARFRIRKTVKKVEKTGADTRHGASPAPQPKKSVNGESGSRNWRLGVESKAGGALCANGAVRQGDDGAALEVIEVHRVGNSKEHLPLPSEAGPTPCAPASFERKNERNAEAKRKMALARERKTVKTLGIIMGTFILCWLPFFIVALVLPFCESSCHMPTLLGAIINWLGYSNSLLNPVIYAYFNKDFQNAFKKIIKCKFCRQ

[11] = molecular target: T4, 5-hydroxytryptamine receptor 2B; assay: Agonist activity at human recombinant 5HT2B receptor expressed in CHOK1 cells at 0.0001 to 10 uM by FLIPR assay; type: functional, cell-based; conditions: CHO-K1

T1 sequence (P50406 whole entry): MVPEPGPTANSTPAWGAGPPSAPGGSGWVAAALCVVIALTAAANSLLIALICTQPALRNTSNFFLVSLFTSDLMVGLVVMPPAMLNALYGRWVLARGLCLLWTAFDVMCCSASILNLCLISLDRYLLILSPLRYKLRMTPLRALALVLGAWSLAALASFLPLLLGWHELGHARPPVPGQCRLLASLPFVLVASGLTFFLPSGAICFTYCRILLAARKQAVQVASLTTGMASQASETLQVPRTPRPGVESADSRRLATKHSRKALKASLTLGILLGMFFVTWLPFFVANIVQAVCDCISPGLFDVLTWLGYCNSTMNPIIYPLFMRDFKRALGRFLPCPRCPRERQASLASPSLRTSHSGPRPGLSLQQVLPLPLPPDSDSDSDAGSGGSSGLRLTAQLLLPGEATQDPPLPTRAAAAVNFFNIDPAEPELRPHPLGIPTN

SMILES	Ki [1]	Imax [2]	IC50 [3]	other results
Cc1ccc(S(=O)(=O)c2n[nH]c3cccc(N4CCNCC4)c23)cc1	134 nM			
CN1CCN(c2ccc3c(c2)c(S(=O)(=O)c2cccc4ccccc24)nn3C)CC1	1.7 nM	100%		
COc1ccc(S(=O)(=O)c2n[nH]c3cccc(N4CCNCC4)c23)cc1	88 nM			
CN1CCN(c2ccc3[nH]nc(S(=O)(=O)c4c(Cl)cccc4Cl)c3c2)CC1	2.6 nM	100%	40 nM	
CN1CCN(c2ccc3c(c2)c(S(=O)(=O)c2cccc4ccccc24)nn3Cc2ccccc2)CC1		100%		
Cc1ccc(S(=O)(=O)c2n[nH]c3ccc(N4CCN(C)CC4)cc23)cc1	4.9 nM	100%	112 nM	
O=S(=O)(c1cccc2ccccc12)c1n[nH]c2cccc(N3CCNCC3)c12	48 nM			
CCn1nc(S(=O)(=O)c2cccc3ccccc23)c2cc(N3CCN(C)CC3)ccc21	1.7 nM	100%		
CN1CCN(c2ccc3[nH]nc(S(=O)(=O)c4ccc(Cl)cc4)c3c2)CC1	8.1 nM	100%	108 nM	
CN1CCN(c2ccc3[nH]nc(S(=O)(=O)c4cccc(Cl)c4)c3c2)CC1	1 nM	100%	62 nM	
CN1CCN(c2ccc3[nH]nc(S(=O)(=O)c4ccccc4Cl)c3c2)CC1		100%	101 nM	
CC(C)Cn1nc(S(=O)(=O)c2cccc3ccccc23)c2cc(N3CCNCC3)ccc21		100%		Ki [4]: > 5000 nM; Ki (D(2) dopamine receptor): 1900 nM; Ki [5]: > 5000 nM; Ki [6]: > 5000 nM; Ki [7]: 1880 nM; Ki [8]: > 5000 nM; Ki [9]: 281 nM; Ki [10]: > 5000 nM; Activity [11]: inactive
O=S(=O)(c1cccc(F)c1)c1n[nH]c2cccc(N3CCNCC3)c12	134 nM			
Cn1nc(S(=O)(=O)c2cccc3ccccc23)c2cc(N3CCNCC3)ccc21		99%		Ki [4]: 3620 nM; Ki (D(2) dopamine receptor): 2240 nM; Ki [5]: 2760 nM; Ki [6]: > 5000 nM; Ki [7]: 3650 nM; Ki [8]: > 5000 nM; Ki [9]: 87 nM; Ki [10]: 1780 nM; Activity [11]: inactive
O=S(=O)(c1ccc(C(F)(F)F)cc1)c1n[nH]c2cc(N3CCNCC3)ccc12	207 nM			
CC(C)Cn1nc(S(=O)(=O)c2cccc3ccccc23)c2cc(N3CCN(C)CC3)ccc21	1.4 nM	100%		
CN1CCN(c2ccc3[nH]nc(S(=O)(=O)c4cccc(F)c4)c3c2)CC1	1.7 nM	99%	132 nM	
Cn1nc(S(=O)(=O)c2ccccc2)c2cc(N3CCNCC3)ccc21	3.2 nM	100%		
O=S(=O)(c1cccc(F)c1)c1n[nH]c2cc(N3CCNCC3)ccc12	11 nM			

SMILES	Ki [1]	Imax [2]	IC50 [3]	other results
CN1CCN(c2ccc3[nH]nc(S(=O)(=O)c4cccs4)c3c2)CC1	7.8 nM	96%	331 nM	
COc1ccc(S(=O)(=O)c2n[nH]c3ccc(N4CCN(C)CC4)cc23)cc1		100%	544 nM	
CC(C)n1nc(S(=O)(=O)c2cccc3ccccc23)c2cc(N3CCN(C)CC3)ccc21	1.8 nM	98%		
CCn1nc(S(=O)(=O)c2cccc3ccccc23)c2cc(N3CCNCC3)ccc21		100%		
CN1CCN(c2ccc3[nH]nc(S(=O)(=O)c4ccccc4F)c3c2)CC1	5.5 nM	100%	54 nM	
Cc1ccc(S(=O)(=O)c2n[nH]c3cc(N4CCNCC4)ccc23)cc1	27 nM			
COc1cccc(S(=O)(=O)c2n[nH]c3ccc(N4CCN(C)CC4)cc23)c1	1.1 nM	100%	57 nM	
O=S(=O)(c1ccc(Cl)cc1)c1n[nH]c2cccc(N3CCNCC3)c12	125 nM			
CCCn1nc(S(=O)(=O)c2cccc3ccccc23)c2cc(N3CCN(C)CC3)ccc21	1.8 nM	100%		
CC(C)n1nc(S(=O)(=O)c2cccc3ccccc23)c2cc(N3CCNCC3)ccc21	2.9 nM	100%		Ki [4]: > 5000 nM; Ki (D(2) dopamine receptor): 2040 nM; Ki [5]: > 5000 nM; Ki [6]: > 5000 nM; Ki [7]: 1080 nM; Ki [8]: > 5000 nM; Ki [9]: 96 nM; Ki [10]: > 5000 nM; Activity [11]: inactive
CN1CCN(c2cccc3c(S(=O)(=O)c4cccc5ccccc45)n[nH]c23)CC1	4.6 nM	100%	17 nM	
COc1ccc(S(=O)(=O)c2n[nH]c3cc(N4CCNCC4)ccc23)cc1	124 nM			
CN1CCN(c2ccc3[nH]nc(S(=O)(=O)c4ccc(F)cc4)c3c2)CC1	5.2 nM	98%	467 nM	
CN1CCN(c2ccc3[nH]nc(S(=O)(=O)c4ccccc4)c3c2)CC1	1.9 nM	99%	8.8 nM	Ki [4]: > 5000 nM; Ki (D(2) dopamine receptor): 355 nM; Ki [5]: > 5000 nM; Ki [6]: > 5000 nM; Ki [7]: 3070 nM; Ki [8]: 753 nM; Ki [9]: 978 nM; Ki [10]: > 5000 nM; Activity [11]: inactive
CCCn1nc(S(=O)(=O)c2cccc3ccccc23)c2cc(N3CCNCC3)ccc21			2.2 nM	
Cc1cccc(S(=O)(=O)c2n[nH]c3ccc(N4CCN(C)CC4)cc23)c1	0.9 nM	100%	38 nM	
O=S(=O)(c1cccc2ccccc12)c1n[nH]c2cc(N3CCNCC3)ccc12	22 nM			
O=S(=O)(c1ccc(Cl)cc1)c1n[nH]c2cc(N3CCNCC3)ccc12	110 nM			
CCn1nc(S(=O)(=O)c2ccccc2)c2cc(N3CCNCC3)ccc21	2.9 nM	100%		
